Several values for one entry are separate records, joined by “and”; a condition that tells them apart may be missing. Equal entries are not always repeated.
Key:
Type in all cases: toxicity, cell-based
[1] = system: Fibroblast; assay: Multiplex assay against human fibroblast
In short: (§1)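 Four dyes were applied at seeding to live cells: Hoechst33342, BioTracker Green Microtubule Cytoskeleton Dye, MitoTracker Red and Annexin V Alexa Fluor 680. Imaging after compound addition used a CQ1 microscope at 37°C and 5% CO2. CellPathfinder machine-learning gating then sorted cells into Hoechst high-intensity objects or normal cells, normal cells into healthy, pyknosed or fragmented nuclei, and pyknosed cells into mitotic or apoptotic, with tubulin, mitochondrial-mass and membrane-permeability phenotypes given as per cents of healthy-nucleus cells.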

[2] = system: HEK-293T; assay: Multiplex assay against HEK293T; settings: human; in short: as §1
[3] = system: U2OS; assay: Multiplex assay against U2OS; settings: human; in short: as §1
[4] = 12 h, 1 µM, compound concentration 1 uM
[5] = 12 h, 10 µM, compound concentration 10 uM
[6] = 24 h, 1 µM, compound concentration 1 uM
[7] = 24 h, 10 µM, compound concentration 10 uM
[8] = 48 h, 1 µM, compound concentration 1 uM
[9] = 48 h, 10 µM, compound concentration 10 uM

COC[C@@H](c1ccc(C(F)(F)F)cc1)N1CCN(C2(C)CCN(C(=O)c3c(C)ncnc3C)CC2)C[C@@H]1C.O=C(O)/C=C\C(=O)O [VICRIVIROC MALEATE]
Population Apoptotic (%) [1, 4]: 36% | Population Fragmented Nuclei (%) [1, 4]: 23% | Population Healthy Nuclei (%) [1, 4]: 53% and 51% | Population Hoechst High Intensity Objects (%) [1, 4]: 4% | Population Membrane Permeable-Phenotype (%) [1, 4]: 2% and 5% | Population Mitochondria Different-Phenotype (%) [1, 4]: 11% and 13% | Population Mitotic Cells (%) [1, 4]: 63% | Population Normal (%) [1, 4]: 95% | Population Pyknosed Nuclei (%) [1, 4]: 22% and 25% | Population Tubulin-Different-Phenotype (%) [1, 4]: 16% and 41% | Total Cell Count [1, 4]: 138 and 190 | Population Apoptotic (%) [1, 5]: 58% and 33% | Population Fragmented Nuclei (%) [1, 5]: 26% and 48% | Population Healthy Nuclei (%) [1, 5]: 59% and 33% | Population Hoechst High Intensity Objects (%) [1, 5]: 17% and 20% | Population Membrane Permeable-Phenotype (%) [1, 5]: 2% and 12% | Population Mitochondria Different-Phenotype (%) [1, 5]: 4% | Population Mitotic Cells (%) [1, 5]: 41% and 66% | Population Normal (%) [1, 5]: 82% and 79% | Population Pyknosed Nuclei (%) [1, 5]: 14% and 18% | Population Tubulin-Different-Phenotype (%) [1, 5]: 45% and 67% | Total Cell Count [1, 5]: 208 and 186 | Population Apoptotic (%) [1, 6]: 66% and 30% | Population Fragmented Nuclei (%) [1, 6]: 21% and 28% | Population Healthy Nuclei (%) [1, 6]: 57% and 50% | Population Hoechst High Intensity Objects (%) [1, 6]: 3% | Population Membrane Permeable-Phenotype (%) [1, 6]: 1% and 8% | Population Mitochondria Different-Phenotype (%) [1, 6]: 7% and 20% | Population Mitotic Cells (%) [1, 6]: 33% and 69% | Population Normal (%) [1, 6]: 96% | Population Pyknosed Nuclei (%) [1, 6]: 20% and 21% | Population Tubulin-Different-Phenotype (%) [1, 6]: 18% and 41% | Total Cell Count [1, 6]: 138 and 204 | Population Apoptotic (%) [1, 7]: 73% and 42% | Population Fragmented Nuclei (%) [1, 7]: 23% and 46% | Population Healthy Nuclei (%) [1, 7]: 64% and 39% | Population Hoechst High Intensity Objects (%) [1, 7]: 12% and 21% | Population Membrane Permeable-Phenotype (%) [1, 7]: 0% and 8% | Population Mitochondria Different-Phenotype (%) [1, 7]: 5% and 12% | Population Mitotic Cells (%) [1, 7]: 26% and 57% | Population Normal (%) [1, 7]: 87% and 78% | Population Pyknosed Nuclei (%) [1, 7]: 11% and 14% | Population Tubulin-Different-Phenotype (%) [1, 7]: 42% and 60% | Total Cell Count [1, 7]: 196 and 183 | Population Apoptotic (%) [1, 8]: 59% and 53% | Population Fragmented Nuclei (%) [1, 8]: 21% and 33% | Population Healthy Nuclei (%) [1, 8]: 56% and 50% | Population Hoechst High Intensity Objects (%) [1, 8]: 3% and 5% | Population Membrane Permeable-Phenotype (%) [1, 8]: 0% and 9% | Population Mitochondria Different-Phenotype (%) [1, 8]: 7% and 19% | Population Mitotic Cells (%) [1, 8]: 40% and 46% | Population Normal (%) [1, 8]: 96% and 95% | Population Pyknosed Nuclei (%) [1, 8]: 21% and 15% | Population Tubulin-Different-Phenotype (%) [1, 8]: 34% and 58% | Total Cell Count [1, 8]: 127 and 180 | Population Apoptotic (%) [1, 9]: 73% and 53% | Population Fragmented Nuclei (%) [1, 9]: 23% and 54% | Population Healthy Nuclei (%) [1, 9]: 65% and 35% | Population Hoechst High Intensity Objects (%) [1, 9]: 14% and 20% | Population Membrane Permeable-Phenotype (%) [1, 9]: 0% and 9% | Population Mitochondria Different-Phenotype (%) [1, 9]: 5% and 10% | Population Mitotic Cells (%) [1, 9]: 26% and 46% | Population Normal (%) [1, 9]: 85% and 79% | Population Pyknosed Nuclei (%) [1, 9]: 10% and 9% | Population Tubulin-Different-Phenotype (%) [1, 9]: 48% and 61% | Total Cell Count [1, 9]: 206 and 193 | Population Apoptotic (%) [2, 4]: 46% and 45% | Population Fragmented Nuclei (%) [2, 4]: 7% | Population Healthy Nuclei (%) [2, 4]: 80% | Population Hoechst High Intensity Objects (%) [2, 4]: 9% and 5% | Population Membrane Permeable-Phenotype (%) [2, 4]: 0% | Population Mitochondria Different-Phenotype (%) [2, 4]: 47% and 51% | Population Mitotic Cells (%) [2, 4]: 53% and 54% | Population Normal (%) [2, 4]: 90% and 94% | Population Pyknosed Nuclei (%) [2, 4]: 12% and 11% | Population Tubulin-Different-Phenotype (%) [2, 4]: 27% and 17% | Total Cell Count [2, 4]: 406 and 387 | Population Apoptotic (%) [2, 5]: 44% and 62% | Population Fragmented Nuclei (%) [2, 5]: 6% and 5% | Population Healthy Nuclei (%) [2, 5]: 75% and 72% | Population Hoechst High Intensity Objects (%) [2, 5]: 8% and 16% | Population Membrane Permeable-Phenotype (%) [2, 5]: 0% | Population Mitochondria Different-Phenotype (%) [2, 5]: 63% and 78% | Population Mitotic Cells (%) [2, 5]: 55% and 37% | Population Normal (%) [2, 5]: 91% and 83% | Population Pyknosed Nuclei (%) [2, 5]: 18% and 21% | Population Tubulin-Different-Phenotype (%) [2, 5]: 57% and 51% | Total Cell Count [2, 5]: 315 and 265 | Population Apoptotic (%) [2, 6]: 30% and 31% | Population Fragmented Nuclei (%) [2, 6]: 9% | Population Healthy Nuclei (%) [2, 6]: 79% and 82% | Population Hoechst High Intensity Objects (%) [2, 6]: 6% and 5% | Population Membrane Permeable-Phenotype (%) [2, 6]: 0% and 1% | Population Mitochondria Different-Phenotype (%) [2, 6]: 24% | Population Mitotic Cells (%) [2, 6]: 69% and 68% | Population Normal (%) [2, 6]: 93% and 94% | Population Pyknosed Nuclei (%) [2, 6]: 10% and 8% | Population Tubulin-Different-Phenotype (%) [2, 6]: 21% and 11% | Total Cell Count [2, 6]: 564 and 515 | Population Apoptotic (%) [2, 7]: 34% and 60% | Population Fragmented Nuclei (%) [2, 7]: 6% and 10% | Population Healthy Nuclei (%) [2, 7]: 80% and 77% | Population Hoechst High Intensity Objects (%) [2, 7]: 6% and 16% | Population Membrane Permeable-Phenotype (%) [2, 7]: 0% | Population Mitochondria Different-Phenotype (%) [2, 7]: 53% and 70% | Population Mitotic Cells (%) [2, 7]: 66% and 39% | Population Normal (%) [2, 7]: 93% and 83% | Population Pyknosed Nuclei (%) [2, 7]: 13% and 12% | Population Tubulin-Different-Phenotype (%) [2, 7]: 49% and 39% | Total Cell Count [2, 7]: 406 and 310 | Population Apoptotic (%) [2, 8]: 21% and 34% | Population Fragmented Nuclei (%) [2, 8]: 11% and 13% | Population Healthy Nuclei (%) [2, 8]: 80% and 81% | Population Hoechst High Intensity Objects (%) [2, 8]: 2% | Population Membrane Permeable-Phenotype (%) [2, 8]: 1% | Population Mitochondria Different-Phenotype (%) [2, 8]: 13% and 11% | Population Mitotic Cells (%) [2, 8]: 78% and 65% | Population Normal (%) [2, 8]: 97% | Population Pyknosed Nuclei (%) [2, 8]: 7% and 5% | Population Tubulin-Different-Phenotype (%) [2, 8]: 12% and 8% | Total Cell Count [2, 8]: 930 and 751 | Population Apoptotic (%) [2, 9]: 38% and 53% | Population Fragmented Nuclei (%) [2, 9]: 12% and 14% | Population Healthy Nuclei (%) [2, 9]: 75% and 70% | Population Hoechst High Intensity Objects (%) [2, 9]: 4% and 11% | Population Membrane Permeable-Phenotype (%) [2, 9]: 0% | Population Mitochondria Different-Phenotype (%) [2, 9]: 49% and 50% | Population Mitotic Cells (%) [2, 9]: 61% and 46% | Population Normal (%) [2, 9]: 95% and 88% | Population Pyknosed Nuclei (%) [2, 9]: 11% and 15% | Population Tubulin-Different-Phenotype (%) [2, 9]: 35% and 38% | Total Cell Count [2, 9]: 559 and 394 | Population Apoptotic (%) [3, 4]: 82% and 81% | Population Fragmented Nuclei (%) [3, 4]: 34% and 21% | Population Healthy Nuclei (%) [3, 4]: 54% and 67% | Population Hoechst High Intensity Objects (%) [3, 4]: 4% and 2% | Population Membrane Permeable-Phenotype (%) [3, 4]: 8% and 11% | Population Mitochondria Different-Phenotype (%) [3, 4]: 4% and 14% | Population Mitotic Cells (%) [3, 4]: 17% and 18% | Population Normal (%) [3, 4]: 95% and 97% | Population Pyknosed Nuclei (%) [3, 4]: 11% and 10% | Population Tubulin-Different-Phenotype (%) [3, 4]: 3% and 7% | Total Cell Count [3, 4]: 261 and 105 | Population Apoptotic (%) [3, 5]: 86% and 33% | Population Fragmented Nuclei (%) [3, 5]: 26% and 28% | Population Healthy Nuclei (%) [3, 5]: 65% | Population Hoechst High Intensity Objects (%) [3, 5]: 1% and 2% | Population Membrane Permeable-Phenotype (%) [3, 5]: 13% and 5% | Population Mitochondria Different-Phenotype (%) [3, 5]: 3% and 6% | Population Normal (%) [3, 5]: 98% and 97% | Population Pyknosed Nuclei (%) [3, 5]: 8% and 6% | Population Tubulin-Different-Phenotype (%) [3, 5]: 3% and 6% | Total Cell Count [3, 5]: 270 and 91 | Population Apoptotic (%) [3, 6]: 77% and 93% | Population Fragmented Nuclei (%) [3, 6]: 25% and 20% | Population Healthy Nuclei (%) [3, 6]: 67% and 64% | Population Hoechst High Intensity Objects (%) [3, 6]: 3% and 4% | Population Membrane Permeable-Phenotype (%) [3, 6]: 5% and 10% | Population Normal (%) [3, 6]: 96% and 95% | Population Pyknosed Nuclei (%) [3, 6]: 7% and 15% | Population Tubulin-Different-Phenotype (%) [3, 6]: 2% and 10% | Total Cell Count [3, 6]: 301 and 111 | Population Apoptotic (%) [3, 7]: 80% and 83% | Population Fragmented Nuclei (%) [3, 7]: 25% | Population Healthy Nuclei (%) [3, 7]: 68% | Population Hoechst High Intensity Objects (%) [3, 7]: 1% | Population Membrane Permeable-Phenotype (%) [3, 7]: 3% and 4% | Population Mitochondria Different-Phenotype (%) [3, 7]: 3% and 2% | Population Mitotic Cells (%) [3, 7]: 19% and 16% | Population Normal (%) [3, 7]: 98% | Population Pyknosed Nuclei (%) [3, 7]: 6% | Population Tubulin-Different-Phenotype (%) [3, 7]: 2% and 7% | Population Apoptotic (%) [3, 8]: 78% and 93% | Population Fragmented Nuclei (%) [3, 8]: 20% and 25% | Population Healthy Nuclei (%) [3, 8]: 68% and 62% | Population Hoechst High Intensity Objects (%) [3, 8]: 3% and 1% | Population Membrane Permeable-Phenotype (%) [3, 8]: 3% and 13% | Population Mitochondria Different-Phenotype (%) [3, 8]: 2% and 11% | Population Normal (%) [3, 8]: 96% and 98% | Population Pyknosed Nuclei (%) [3, 8]: 10% and 11% | Population Tubulin-Different-Phenotype (%) [3, 8]: 1% and 10% | Total Cell Count [3, 8]: 416 and 142 | Population Apoptotic (%) [3, 9]: 80% and 93% | Population Fragmented Nuclei (%) [3, 9]: 19% and 18% | Population Healthy Nuclei (%) [3, 9]: 70% and 68% | Population Hoechst High Intensity Objects (%) [3, 9]: 2% and 5% | Population Membrane Permeable-Phenotype (%) [3, 9]: 3% | Population Mitochondria Different-Phenotype (%) [3, 9]: 2% and 6% | Population Normal (%) [3, 9]: 97% and 94% | Population Pyknosed Nuclei (%) [3, 9]: 9% and 12% | Population Tubulin-Different-Phenotype (%) [3, 9]: 1% and 6%
